≈ marks a conversion by molar mass, not a printed value.
Assays:
Vasopressin V1a receptor [1] = biological target: T1, Vasopressin V1a receptor (Homo sapiens, UniProt P37288); assay: Displacement of [3H]-vasopressin from human vasopressin 1a receptor expressed in HEK293 cell membranes after 1 hr by scintillation proximity assay
In short: (§1)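 Radioligand competition binding; affinity reported as Ki.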
Target sequence in this assay (P37288 whole entry): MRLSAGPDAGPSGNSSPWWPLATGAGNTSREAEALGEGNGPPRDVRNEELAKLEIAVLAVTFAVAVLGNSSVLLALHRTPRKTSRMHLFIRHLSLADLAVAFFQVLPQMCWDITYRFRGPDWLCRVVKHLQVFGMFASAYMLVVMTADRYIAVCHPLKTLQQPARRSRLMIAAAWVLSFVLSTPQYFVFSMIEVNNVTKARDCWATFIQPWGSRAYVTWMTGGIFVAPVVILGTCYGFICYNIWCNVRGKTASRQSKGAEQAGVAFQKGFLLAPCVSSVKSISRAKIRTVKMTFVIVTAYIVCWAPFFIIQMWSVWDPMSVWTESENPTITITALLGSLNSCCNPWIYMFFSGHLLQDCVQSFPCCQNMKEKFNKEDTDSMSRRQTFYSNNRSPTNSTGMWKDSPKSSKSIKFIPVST

Vasopressin V1a receptor [2] = biological target: T1, Vasopressin V1a receptor; assay: Antagonist activity at human vasopressin 1a receptor expressed in CHO cells assessed as inhibition of vasopressin-induced calcium flux preincubated for 20 mins followed by vasopressin induction measured for 5 mins by FLIPR assay; format: functional, cell-based
In short: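 Functional antagonist calcium-flux read-out; value reported as apparent affinity (Kb).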
Target sequence in this assay (P37288 whole entry, looked up): as the sequence (P37288 whole entry) above

Vasopressin V1a receptor [3] = biological target: Vasopressin V1a receptor (Mus musculus, UniProt Q62463); assay: Displacement of [3H]-vasopressin from mouse vasopressin 1a receptor expressed in HEK293 cell membranes after 1 hr by scintillation proximity assay; in short: as §1
Homo sapiens [4] = organism: Homo sapiens; assay: Selectivity ratio of Ki for human vasopressin V2 receptor to Ki for human vasopressin 1a receptor
In short: (§2)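 Ratio of the Ki at hV2 or hOTR to the hV1a Ki. Each Ki came from a radioligand competition binding assay.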

Homo sapiens [5] = organism: Homo sapiens; assay: Selectivity ratio of Ki for human oxytocin receptor to Ki for human vasopressin 1a receptor; in short: as §2
[6] = Solubility of the compound in phosphate buffer at pH 6.5 incubated for 1 hr with stirring followed by 2 hrs of shaking by Lysa assay; format: physicochemical
[7] = Activity at human P-gp assessed as drug transport; format: ADME
[8] = Ratio of drug level in brain to plasma in mouse at 10 mg/kg, po; format: ADME, organism-based; design: dose 10 mg/kg, route oral; conditions: read-out: BPR
[9] = Volume of distribution at steady state in mouse at 2 mg/kg, iv; format: ADME, organism-based; design: dose 2 mg/kg, route intravenous; conditions: in vivo, read-out: Vdss
[10] = Clearance in mouse at 2 mg/kg, iv; format: ADME, organism-based; design: dose 2 mg/kg, route intravenous; conditions: in vivo
[11] = Octanol-buffer partition co-efficient, log D of the compound after 24 hrs by high-throughput shake-flask method; format: physicochemical
Vasopressin V1b receptor = biological target: T2, Vasopressin V1b receptor (Homo sapiens, UniProt P47901); assay: Displacement of [3H]-vasopressin from human vasopressin 1b receptor after 1 hr by scintillation proximity assay
T2 sequence (P47901 whole entry): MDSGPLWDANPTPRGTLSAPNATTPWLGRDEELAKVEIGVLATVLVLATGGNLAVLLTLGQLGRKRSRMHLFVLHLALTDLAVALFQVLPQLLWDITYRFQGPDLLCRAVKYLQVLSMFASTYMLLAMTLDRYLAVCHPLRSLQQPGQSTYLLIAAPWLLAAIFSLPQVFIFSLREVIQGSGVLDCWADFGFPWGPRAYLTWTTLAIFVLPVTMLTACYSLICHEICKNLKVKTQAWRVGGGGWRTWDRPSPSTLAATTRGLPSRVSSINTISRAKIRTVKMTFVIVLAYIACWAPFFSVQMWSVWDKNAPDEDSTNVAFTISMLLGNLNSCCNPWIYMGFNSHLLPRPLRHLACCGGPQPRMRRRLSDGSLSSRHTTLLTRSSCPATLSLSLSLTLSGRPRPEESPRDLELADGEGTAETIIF

Mus musculus [12] = assay: Inhibition of arginine vasopressin-induced scratching in icv dosed NMRI mouse administered 5 mins prior to arginine vasopressin challenge measured for 5 mins; format: functional, organism-based
In short: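 Mice received the compound i.c.v. at three doses or vehicle before centrally given AVP. AVP-induced scratching was scored and expressed as % of maximal response.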

Mus musculus [13] = assay: Inhibition of arginine vasopressin-induced scratching in ip dosed NMRI mouse administered 30 mins prior to arginine vasopressin challenge measured for 5 mins; format: functional, organism-based
In short: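 Mice received the compound i.p. at 0.3, 1, 3, 10 or 30 mg/kg or vehicle before centrally given AVP. AVP-induced scratching was scored and expressed as % of maximal response.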

Vasopressin V2 receptor = Vasopressin V2 receptor (Homo sapiens, UniProt P30518); assay: Displacement of [3H]-vasopressin from human vasopressin V2 receptor expressed in HEK293 cell membranes after 1 hr by scintillation proximity assay
Oxytocin receptor = biological target: T3, Oxytocin receptor (Homo sapiens, UniProt P30559); assay: Displacement of [3H]-oxytocin from human oxytocin receptor expressed in HEK cell membranes after 1 hr by scintillation proximity assay; design: species or system HEK293
T3 sequence (P30559 whole entry): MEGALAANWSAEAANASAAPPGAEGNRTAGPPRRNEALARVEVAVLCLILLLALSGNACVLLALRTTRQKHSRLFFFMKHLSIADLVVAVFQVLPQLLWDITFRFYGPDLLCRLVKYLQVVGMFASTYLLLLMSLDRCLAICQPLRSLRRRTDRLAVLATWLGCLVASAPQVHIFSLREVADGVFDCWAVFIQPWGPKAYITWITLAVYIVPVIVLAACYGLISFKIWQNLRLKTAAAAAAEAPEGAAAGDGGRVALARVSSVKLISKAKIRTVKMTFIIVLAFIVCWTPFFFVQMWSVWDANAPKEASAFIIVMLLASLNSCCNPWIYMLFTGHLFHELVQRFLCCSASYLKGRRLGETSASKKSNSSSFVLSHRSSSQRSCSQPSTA

Sequence of Vasopressin V1a receptor (Mus musculus, UniProt Q62463) (Q62463 whole entry): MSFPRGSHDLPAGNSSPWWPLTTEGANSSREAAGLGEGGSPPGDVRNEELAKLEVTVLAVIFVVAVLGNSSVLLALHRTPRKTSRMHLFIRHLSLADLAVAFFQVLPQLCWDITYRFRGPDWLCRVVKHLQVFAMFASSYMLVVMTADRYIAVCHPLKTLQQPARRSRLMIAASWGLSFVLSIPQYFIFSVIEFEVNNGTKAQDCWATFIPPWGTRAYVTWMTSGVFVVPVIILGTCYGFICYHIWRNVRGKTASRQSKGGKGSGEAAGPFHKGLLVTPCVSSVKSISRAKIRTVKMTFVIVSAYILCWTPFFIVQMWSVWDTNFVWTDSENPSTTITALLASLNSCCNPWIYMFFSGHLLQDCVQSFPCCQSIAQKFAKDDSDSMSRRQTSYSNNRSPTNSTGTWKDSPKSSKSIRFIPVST
Sequence of Vasopressin V2 receptor (P30518 whole entry): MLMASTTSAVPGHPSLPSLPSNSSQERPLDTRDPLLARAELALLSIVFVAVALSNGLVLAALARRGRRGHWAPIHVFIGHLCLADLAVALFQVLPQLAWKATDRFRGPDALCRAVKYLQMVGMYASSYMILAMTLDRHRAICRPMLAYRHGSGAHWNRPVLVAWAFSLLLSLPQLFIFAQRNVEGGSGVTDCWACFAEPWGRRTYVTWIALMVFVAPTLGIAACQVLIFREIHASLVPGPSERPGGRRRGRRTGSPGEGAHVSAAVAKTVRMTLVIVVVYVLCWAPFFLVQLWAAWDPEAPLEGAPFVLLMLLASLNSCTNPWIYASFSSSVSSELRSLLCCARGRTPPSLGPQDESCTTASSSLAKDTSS

Row | Ki (Vasopressin V1a receptor [1]; read-out: Ki) [nM] | Kb (Vasopressin V1a receptor [2]) [nM] | Ki (Vasopressin V1a receptor [3]; read-out: Ki) [nM] | SMILES | solubility at 3 h [6] [µg/mL] | further results
1 | 4990 | – | – | Cc1c(C(=O)N2CCC(O)(Cc3ccccc3)CC2)c2ccccc2n1S(=O)(=O)c1ccccc1 | – | –
2 | 5 | 1.8 | 1020 | O=C(c1c[nH]c2cc(Cl)ccc12)N1CCC2(CC1)OCc1cccnc12 | – | –
3 | 16 | 72 | – | O=C(c1c[nH]c2cc(Cl)ccc12)N1CCC2(CC1)COc1ccccc12 | – | Ki (Vasopressin V1a receptor [3]; hek293): Not Active
4 | 32 | – | 6620 | O=C(c1c[nH]c2ccccc12)N1CCC2(CC1)OCc1ccccc12 | 17 (≈ 51.1 µM) | logD at 24 h [11]: > 3
5 | 23 | 43 | 1490 | O=C(c1c[nH]c2cc(Cl)ccc12)N1CCC(c2ccccc2)CC1 | – | –
6 | – | 38 | – | O=C1Nc2ccccc2C2(CCN(C(=O)c3c[nH]c4cc(Cl)ccc34)CC2)O1 | – | Ki (Vasopressin V1a receptor [3]; hek293): Not Active
7 | 118 | 193 | 1970 | O=C(c1c[nH]c2cc(Cl)ccc12)N1CCN(c2ccccc2Cl)CC1 | – | –
8 | – | 20 | 5890 | O=C(c1c[nH]c2cc(Cl)ccc12)N1CCC2(CC1)CNc1ccccc12 | – | –
9 | 81 | – | – | CCOc1ccc2ccccc2c1C(=O)N1CCC2(CC1)OCc1ccccc12 | – | Ki (Vasopressin V1b receptor): Not Active
10 | 2830 | – | – | CCOc1ccc2ccccc2c1C(=O)N1CCC(O)(Cc2ccccc2)CC1 | – | Ki (Vasopressin V1b receptor; read-out: Ki): 12000 nM
11 | 5 | 5 | – | O=C1OC2(CCN(C(=O)c3c[nH]c4cc(Cl)ccc34)CC2)c2ccccc21 | – | Ki (Vasopressin V1a receptor [3]; hek293): Not Active
12 | 4 | 3.3 | 11 | CN1CCC(n2cc(C(=O)N3CCC4(CC3)OCc3ccccc34)c3ccc(Cl)cc32)CC1 | 12 (≈ 25.9 µM) | Ratio Ki (Homo sapiens [4]): > 6750; Ratio Ki (Homo sapiens [5]): 1200; Activity [7]: Not Active; Kp [8]: 1; Vd [9]: 7.2 L/kg; clearance [10]: 52 mL/min/kg
13 | 39 | 7.8 | 4820 | O=C(c1c[nH]c2cc(Cl)ccc12)N1CCC2(CC1)OCc1ncccc12 | – | –
14 | 9 | 4.2 | 2980 | O=C(c1c[nH]c2cc(Cl)ccc12)N1CCC2(CC1)OCc1ccncc12 | – | –
15 | – | – | – | COc1ccccc1C(=O)N1CCC(O)(Cc2ccccc2)CC1 | – | Ki (Vasopressin V1a receptor [1]; hek293): Not Active
16 | 6620 | – | – | O=C(c1cccc2ccccc12)N1CCC(O)(Cc2ccccc2)CC1 | – | –
17 | 4 | 2.9 | 1010 | O=C(c1c[nH]c2cc(Cl)ccc12)N1CCC2(CC1)OCc1ccccc12 | 4 (≈ 10.9 µM) | Ki (Vasopressin V2 receptor): > 27000 nM; Ki (Oxytocin receptor; read-out: Ki): 7520 nM; Ratio Ki (Homo sapiens [4]): > 6750; Ratio Ki (Homo sapiens [5]): 1880; Activity [7]: Not Active; logD at 24 h [11]: 3.7
18 | 24 | 11 | 5890 | O=C(c1c[nH]c2cc(Cl)ccc12)N1CCC2(CC1)c1ccccc1CS2(=O)=O | – | –
19 | 3900 | – | – | Cc1c(C(=O)N2CCC(O)(Cc3ccccc3)CC2)c2ccccc2n1C(=O)c1ccccc1 | – | –
20 | 8 | 14 | 2390 | O=C(c1c[nH]c2cc(Cl)ccc12)N1CCC(n2c(=O)[nH]c3ccccc32)CC1 | – | –

Row | SMILES | Ki (Vasopressin V1a receptor [1]; read-out: Ki) [nM] | Kb (Vasopressin V1a receptor [2]) [nM] | Ki (Vasopressin V1a receptor [3]; read-out: Ki) [nM] | solubility at 3 h [6] [µg/mL] | further results
21 | O=C(c1cn(C[C@@H]2CCCN2)c2cc(Cl)ccc12)N1CCC2(CC1)OCc1ccccc12 | 1.4 | 1.4 | 125 | 108 (≈ 240 µM) | Ratio Ki (Homo sapiens [4]): > 19300; Ratio Ki (Homo sapiens [5]): 1510; Activity [7]: Active; Kp [8]: 0.05; Vd [9]: 6.8 L/kg; clearance [10]: 32 mL/min/kg
22 | CN1CCN(C(=O)Cn2cc(C(=O)N3CCC4(CC3)OCc3ccccc34)c3ccc(Cl)cc32)CC1 | 1 | 0.2 | 41 | 193 (≈ 381 µM) | Ratio Ki (Homo sapiens [4]): > 60000; Ratio Ki (Homo sapiens [5]): 9160; Kp [8]: 0.07; Vd [9]: 1.5 L/kg; clearance [10]: 39 mL/min/kg; inhibition (Mus musculus [12]): Dose-dependent effect
23 | CN(C)C(=O)Cn1cc(C(=O)N2CCC3(CC2)OCc2ccccc23)c2ccc(Cl)cc21 | – | 0.1 | 14 | 56 (≈ 124 µM) | Activity [7]: Active; Kp [8]: 0.05; Vd [9]: 1.2 L/kg; clearance [10]: 40 mL/min/kg
24 | CN(C)CCNC(=O)Cn1cc(C(=O)N2CCC3(CC2)OCc2ccccc23)c2ccc(Cl)cc21 | 2 | 0.7 | 177 | > 650 | Ratio Ki (Homo sapiens [4]): 11800; Ratio Ki (Homo sapiens [5]): 5690; Activity [7]: Active; Kp [8]: 0.1; Vd [9]: 4.9 L/kg; clearance [10]: 14 mL/min/kg; inhibition (Mus musculus [13]): Dose-dependent effect
25 | Cc1c(C(=O)N2CCC3(CC2)OCc2ccccc23)c2ccccc2n1Cc1ccccc1 | 2 | 3.6 | 210 | < 1 | Ki (Vasopressin V2 receptor): 9310 nM; Ki (Oxytocin receptor; hek293): Not Active; logD at 24 h [11]: > 3
26 | CN(C)CCn1cc(C(=O)N2CCC3(CC2)OCc2ccccc23)c2ccc(Cl)cc21 [RO-5028442] | – | 2.6 | 39 | 205 (≈ 468 µM) | Ratio Ki (Homo sapiens [4]): > 30000; Ratio Ki (Homo sapiens [5]): 9890; Activity [7]: Not Active; Kp [8]: 1.4; Vd [9]: 5.8 L/kg; clearance [10]: 91 mL/min/kg
27 | CN1CCC[C@H]1Cn1cc(C(=O)N2CCC3(CC2)OCc2ccccc23)c2ccc(Cl)cc21 | 1 | 0.5 | 13 | 140 (≈ 302 µM) | Ratio Ki (Homo sapiens [4]): 6070; Ratio Ki (Homo sapiens [5]): 1980; Activity [7]: Not Active; Kp [8]: 2; Vd [9]: 2.6 L/kg; clearance [10]: 67 mL/min/kg
28 | Cc1c(C(=O)N2CCC(O)(Cc3ccccc3)CC2)c2ccccc2n1Cc1ccccc1 | 295 | – | – | – | –

Reference: ChEMBL document CHEMBL3414481, “Discovery of highly selective brain-penetrant vasopressin 1a antagonists for the potential treatment of autism via a chemogenomic and scaffold hopping approach” (J Med Chem, 2015)
